Source: PubChem (Johns Hopkins Ion Channel Center)
Compounds with a hit are over-represented: about 3.5% of the library has one in this group of screens.
MrgX1 antag: blocks BAM8-22 activation of human MrgX1 receptor. Q96LB2. MRGX1-HEK293 calcium flux, Fluo-4, BAM8-22 antagonism; active compounds read low. B-score at 10 µM. 310,000 compounds, 1.3% hits. AID 588676;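 active = calcium-response B-score plate-corrected more than 3 library SD below zero, starting fluorescence within 5 deviations, no agonist response on first addition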;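 also: peak minus trough fluorescence over baseline after final BAM8-22 challenge near maximal dose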
MrgX1 allo act: allosterically activates human MrgX1 receptor signaling; Q96LB2; MrgX1-HEK293, Fluo-4 calcium flux, FDSS; active compounds read high; B-score at 10 µM; 310,000 compounds, 0.63% hits;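 active = plate-corrected calcium response at least 3 library SD above typical, normal starting fluorescence, not activating the receptor alone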;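 also: compound read alongside a low EC10 to EC30 dose of BAM8-22 agonist; peak minus trough fluorescence over baseline measured at the second addition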
RGS4 inh: human RGS4 inhibition | P49798 | HEK293 M3R/RGS4 inducible, Fluo-4 calcium flux; active compounds read high; triggered by carbachol at its EC20 | B-score at 10 µM | 310,000 compounds, 0.45% hits | AID 463165;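 active = B-score, a plate-corrected calcium signal, over three deviations above library mean, with baseline fluorescence within five deviations of library mean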;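 also: RGS4 expression induced by doxycycline in cells with stable M3 receptor; B-score is computed from the integrated fluorescence ratio over baseline after carbachol; higher B-score means a larger calcium signal and so more RGS4 inhibition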
Target sequence (P49798 whole entry, looked up): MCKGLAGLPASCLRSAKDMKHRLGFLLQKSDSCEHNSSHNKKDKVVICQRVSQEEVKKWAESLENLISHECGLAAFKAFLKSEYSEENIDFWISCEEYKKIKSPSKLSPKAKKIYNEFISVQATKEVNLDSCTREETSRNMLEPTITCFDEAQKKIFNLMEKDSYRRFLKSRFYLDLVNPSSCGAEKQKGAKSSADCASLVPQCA
MrgX1 ag: agonists of human MrgX1 receptor | Q96LB2 | MrgX1-HEK293 cells, Fluo-4 calcium fluorescence, agonist mode; active compounds read high | B-score at 10 µM | 310,000 compounds, 0.44% hits | AID 588627;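 active = calcium response B-score plate-corrected fluorescence ratio at least 3 library SD, with starting fluorescence B-score inside 5 SD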
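Material: MrgX1-expressing HEK293 cells; input: 15,000 cells per well; doses: test compound given as first of three sequential additions; schedule: overnight plating before 1 h dye loading; technique: Fluo-4 NW calcium-flux fluorescence, kinetic read; evaluation: baseline-normalised fluorescence change ratio, B-scored; control set: plate-wise positive and negative controls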
RGS4 act: potentiators or activators of RGS4. HEK293 M3R/inducible RGS4, carbachol calcium flux Fluo4; active compounds read low. B-score at 10 µM. 310,000 compounds, 0.92% hits;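 active = B-score of the integrated calcium signal more than 4 SD below the library mean, with starting fluorescence not abnormally high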;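 also: negative B-score means reduced calcium response which marks RGS4 activation or potentiation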
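Material: Inducible-RGS4 HEK293 cells carrying M3 receptor; also added: carbachol at ECmax as muscarinic agonist stimulus; incubation: compound preincubation 20 min at room temperature before agonist; signal: Fluo4-AM (2 µM) calcium-flux fluorescence, kinetic read; measure: integrated calcium ratio converted to B score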
* marks the source's active call; other numbers are inactive results.

Cc1cc(C(=O)NCCCN2CCCC2=O)cs1 was read as MrgX1 antag inactive, MrgX1 allo act inactive, RGS4 inh inactive, MrgX1 ag inactive and RGS4 act inactive.
CCCN(C(=O)c1ccco1)c1nnc(-c2cccc(C)c2)s1 was read as MrgX1 antag inactive, MrgX1 allo act inactive, RGS4 inh inactive, MrgX1 ag inactive and RGS4 act inactive.
`CCc1ccc(OCCOCC(O)CNC2CCCC2)cc1` (centres undefined) gave MrgX1 antag inactive, MrgX1 allo act inactive, RGS4 inh inactive, MrgX1 ag inactive and RGS4 act inactive.
Cc1ccc(-n2c3nc(=O)n(C)c(=O)c-3cc3ccccc32)cc1 was read as MrgX1 antag inactive, MrgX1 allo act inactive, RGS4 inh inactive, MrgX1 ag inactive and RGS4 act -8*.
CC(C)CN1CCC(=O)N(CCN=[N+]=[N-])CC1 was read as MrgX1 antag inactive, MrgX1 allo act inactive, RGS4 inh inactive, MrgX1 ag inactive and RGS4 act inactive.
For Cc1ccccc1OCC(=O)N/N=C/c1ccc2c(c1)OCCO2 the results were MrgX1 antag inactive, MrgX1 allo act 6.5*, RGS4 inh inactive, MrgX1 ag inactive and RGS4 act inactive.
Screening OCCC1CN(Cc2nc3ccccc3[nH]2)CCN1C1CCCC1 (centres undefined) returned MrgX1 antag inactive, MrgX1 allo act inactive, RGS4 inh inactive, MrgX1 ag inactive and RGS4 act inactive.
Screening O=C(NC1CC(=O)N(c2ccccc2)C1)N1CCN(C(=O)c2ccco2)CC1 (centres undefined) returned MrgX1 antag inactive, MrgX1 allo act inactive, RGS4 inh inactive, MrgX1 ag inactive and RGS4 act inactive.
`CCCCN1C(=O)C(NC(C)=O)c2cc(Br)ccc21` (centres undefined) gave MrgX1 antag inactive, MrgX1 allo act inactive, RGS4 inh inactive, MrgX1 ag inactive and RGS4 act inactive.
Cc1nn(CCCC(=O)NCCc2ccccc2)c(C)c1[N+](=O)[O-] was read as MrgX1 antag inactive, MrgX1 allo act 7.2*, RGS4 inh inactive, MrgX1 ag inactive and RGS4 act inactive.
Screening CCCOC(=O)c1ccc(NC(=O)C2C3C=CC(O3)C2C(=O)O)cc1 (centres undefined) returned MrgX1 antag inactive, MrgX1 allo act 7.9*, RGS4 inh inactive, MrgX1 ag inactive and RGS4 act inactive.
For COc1ccccc1N(CC(=O)NCCSCc1ccc(C)cc1)S(=O)(=O)c1ccccc1 the results were MrgX1 antag inactive, MrgX1 allo act inactive, RGS4 inh inactive, MrgX1 ag inactive and RGS4 act -10*.
`CN(C)CCCN1c2ccccc2CCc2ccccc21` gave MrgX1 antag inactive, MrgX1 allo act inactive and MrgX1 ag inactive.
Screening Cc1cc(C)cc(-n2c(C)cc(/C=N\NC(=O)COc3cccc4cccnc34)c2C)c1 returned MrgX1 antag inactive, MrgX1 allo act inactive, RGS4 inh inactive, MrgX1 ag inactive and RGS4 act -8.7*.
For O=C(/C=C/c1ccccc1)NCC(=O)N/N=C/c1cccs1 the results were MrgX1 antag inactive, MrgX1 allo act inactive, RGS4 inh inactive, MrgX1 ag inactive and RGS4 act inactive.
`O=C1CC(N2CCN(Cc3ccc(Cl)cc3)CC2)C(=O)N1CCc1ccccc1` (centres undefined) gave MrgX1 antag inactive, MrgX1 allo act inactive, RGS4 inh inactive, MrgX1 ag inactive and RGS4 act inactive.
`CCOc1ccc(C2C(C#N)=C(N)SC(N)=C2C#N)c(OCC)c1` gave MrgX1 antag inactive, MrgX1 allo act inactive, RGS4 inh inactive, MrgX1 ag inactive and RGS4 act inactive.
For Cc1c(C(=O)NCC2CCCO2)oc2c(Cl)cccc12 (centres undefined) the results were MrgX1 antag inactive, MrgX1 allo act inactive, RGS4 inh inactive, MrgX1 ag inactive and RGS4 act inactive.
